For six molecules, inhibition results are on record in ChEMBL document CHEMBL1156634, “Synthesis of somatostatin analogues containing C-terminal adamantane and their antiproliferative properties” (2008).

Where a SMILES comes first, the peptide text is derived from it. Bridges are numbered along the chain shown (N, C = ends). [ ]: non-standard residue; d: D form.

Common to all, as to assay type: functional
Experiment [1] has as its system A-431. Kind of experiment: Antiproliferative activity against human A431 cells at 10 uM after 48 hrs by MTT assay. The following applies: A-431, 48 h. The essentials:
(§1)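 MTT read-out: mitochondrial dehydrogenase reduces MTT to formazan in viable cells, cells solubilized with DMSO, absorbance read at 540 nm on an ELISA reader. Cycloheximide and a reference peptide run as positive controls. Values given as % inhibition of cellular proliferation, mean ± SE.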

Experiment [2] has as its system A-431. Kind of experiment: Antiproliferative activity against human A431 cells at 25 uM after 48 hrs by MTT assay. Particulars: A-431, 48 h. The essentials:
as §1

Experiment [3] concerns A-431. Kind of experiment: Antiproliferative activity against human A431 cells at 50 uM after 48 hrs by MTT assay. Particulars: A-431, 48 h. The essentials:
as §1
On the technique in general: Tetrazolium assays rely on reduction of a dye to a coloured formazan, in cell work by metabolically active cells.

Experiment [4] deals with SW480. Kind of experiment: Antiproliferative activity against human SW480 cells at 10 uM after 48 hrs by MTT assay. Particulars: SW480, 48 h. Put shortly: as §1
Experiment [5] concerns SW480. Kind of experiment: Antiproliferative activity against human SW480 cells at 25 uM after 48 hrs by MTT assay. The following applies: SW480, 48 h. The essentials:
as §1

In experiment [6] the test system is SW480. Kind of experiment: Antiproliferative activity against human SW480 cells at 50 uM after 48 hrs by MTT assay. Particulars: SW480, 48 h. Put shortly:
as §1

What is called inhibition is the drop in the measured response relative to a control, in per cent. In the experiment with A-431 [1], `N[C@@H](Cc1ccc(O)cc1)C(=O)N[C@H](Cc1c[nH]c2ccccc12)C(=O)N[C@@H](CCCCNC(=O)OCc1ccccc1)C(=O)O` came in with an inhibition at 10 µM of 0%. In addition, the inhibition at 25 µM in the experiment on A-431 [2] stood at 0%. For the same molecule, the inhibition at 50 µM in the experiment with A-431 [3] turned out to be 0%.

`C[C@@H](O)[C@H](NC(=O)[C@@H]1CSSC[C@H](NC(=O)[C@H](N)Cc2ccccc2)C(=O)N[C@@H](Cc2ccc(O)cc2)C(=O)N[C@H](Cc2c[nH]c3ccccc23)C(=O)N[C@@H](CCCCN)C(=O)N1)C(N)=O` [TT-232] (H-[dF]CY[dW]KCT-NH2; disulfide 2-6): the inhibition at 10 µM with A-431 [1] was 50%; in the experiment on SW480 [4], 13%. Besides, the values for the inhibition at 25 µM in the experiment with A-431 [2] and with SW480 [5] were 60% and 47%, respectively. Also, the inhibition at 50 µM amounted to 80% with A-431 [3] and 88% in the experiment with SW480 [6].

In the case of `CC(C)(C)OC(=O)N[C@@H](Cc1ccc(O)cc1)C(=O)N[C@H](Cc1c[nH]c2ccccc12)C(=O)N[C@@H](CCCCNC(=O)OCc1ccccc1)C(=O)OCC1c2ccccc2-c2ccccc21`, in the experiment with A-431 [1], testing at 10 µM gave an inhibition of 2%. The molecule also displayed an inhibition at 25 µM in the experiment on A-431 [2] of 7%. The inhibition at 50 µM in the experiment with A-431 [3] was determined as 7%.

On to `C[C@@H]1C[C@@H]([C@H](O)CC2CC(=O)NC(=O)C2)C(=O)[C@@H](C)C1` [CYCLOHEXIMIDE], for which the inhibition at 10 µM in the experiment with A-431 [1] is 40%; in the experiment on SW480 [4], 68%. For the same molecule, the inhibition at 25 µM in the experiment on A-431 [2] is 70%; with SW480 [5], 85%. In addition, the figures for the inhibition at 50 µM with A-431 [3] and in the experiment on SW480 [6] were 80% and 92%, respectively.

The molecule `CC(C)(C)OC(=O)N[C@@H](Cc1ccc(O)cc1)C(=O)N[C@H](Cc1c[nH]c2ccccc12)C(=O)N[C@@H](CCCCNC(=O)OCc1ccccc1)C(=O)O` gave an inhibition at 10 µM with A-431 [1] of 0%. At 25 µM the inhibition in the experiment on A-431 [2] was 0%. For the same molecule, in the experiment with A-431 [3], the inhibition at 50 µM turned out to be 2%.

In turn, `N[C@@H](Cc1ccc(O)cc1)C(=O)N[C@H](Cc1c[nH]c2ccccc12)C(=O)O` showed an inhibition at 10 µM with A-431 [1] of 0%. Moreover, at 25 µM the inhibition in the experiment with A-431 [2] was 8%. The molecule also had an inhibition at 50 µM in the experiment with A-431 [3] of 11%.
